How the values were obtained:
[1] = molecular target: 5-hydroxytryptamine receptor 5A (Mus musculus, UniProt P30966); test: Binding affinity towards mouse 5-hydroxytryptamine 5A receptor using LSD as radioligand
[2] = molecular target: 5-hydroxytryptamine receptor 2A (Rattus norvegicus, UniProt P14842); test: Binding affinity towards rat 5-hydroxytryptamine 2A receptor expressed in NIH3T3 cells using [3H]ketanserin as radioligand; format: cell-based
Outline: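 Membranes from confluent NIH-3T3 cells stably expressing rat 5-HT2A, washed by centrifugation in 50 mM Tris-HCl. ~10 μg protein incubated with 0.5 nM [3H]ketanserin and 11 test concentrations (10⁻¹⁰ to 10⁻⁵ M) in triplicate. Incubation was 30 min at 37 °C in Tris/EDTA/MgCl2/ascorbate pH 7.4. Nonspecific binding defined with 10 μM ketanserin. Bound ligand was filtered and counted. Ki from Cheng–Prusoff, ≥3 determinations.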

[3] = molecular target: T1, 5-hydroxytryptamine receptor 2C (Rattus norvegicus, UniProt P08909); test: Binding affinity towards rat 5-hydroxytryptamine 2C receptor expressed in A-9 cells using [3H]mesulergine as radioligand; format: cell-based
T1 sequence (P08909 whole entry): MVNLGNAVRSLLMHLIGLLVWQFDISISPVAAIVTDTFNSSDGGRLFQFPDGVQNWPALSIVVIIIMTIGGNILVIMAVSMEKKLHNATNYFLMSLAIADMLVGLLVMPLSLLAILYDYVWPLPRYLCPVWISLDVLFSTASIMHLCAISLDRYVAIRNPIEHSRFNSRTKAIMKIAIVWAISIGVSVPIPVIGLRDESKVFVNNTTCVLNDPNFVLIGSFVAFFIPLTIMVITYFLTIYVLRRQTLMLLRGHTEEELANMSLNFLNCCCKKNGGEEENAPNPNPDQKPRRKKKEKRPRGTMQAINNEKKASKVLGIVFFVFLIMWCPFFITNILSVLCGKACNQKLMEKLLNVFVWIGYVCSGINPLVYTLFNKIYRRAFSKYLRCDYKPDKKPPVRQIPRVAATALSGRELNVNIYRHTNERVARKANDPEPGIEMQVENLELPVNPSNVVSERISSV
Outline: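 Rat 5-HT2C stably expressed in A-9 cells, grown to confluence; washed membranes (~10 μg protein) used. Competition against 2.0 nM [3H]mesulergine with 11 concentrations from 10⁻¹⁰ to 10⁻⁵ M, triplicate. Incubation 30 min, 37 °C, pH 7.4 Tris buffer with EDTA, MgCl2 and ascorbate. 1 μM mesulergine defined nonspecific binding. Filtration, scintillation counting. Ki via Cheng–Prusoff; at least three replicates.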

[4] = molecular target: T2, 5-hydroxytryptamine receptor 5A (Homo sapiens, UniProt P47898); test: Binding affinity towards human 5-hydroxytryptamine 5A receptor using LSD as radioligand
[5] = molecular target: T2, 5-hydroxytryptamine receptor 5A; test: Binding affinity towards 5-hydroxytryptamine 5A receptor using lysergic acid diethylamide (LSD) as radioligand
Outline: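 Radioligand competition binding at cloned 5-HT5A receptors (clone supplied by R. Hen). Nonspecific binding defined with 1 μM LSD.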

5-hydroxytryptamine receptor 5A (Mus musculus, UniProt P30966), sequence (P30966 whole entry): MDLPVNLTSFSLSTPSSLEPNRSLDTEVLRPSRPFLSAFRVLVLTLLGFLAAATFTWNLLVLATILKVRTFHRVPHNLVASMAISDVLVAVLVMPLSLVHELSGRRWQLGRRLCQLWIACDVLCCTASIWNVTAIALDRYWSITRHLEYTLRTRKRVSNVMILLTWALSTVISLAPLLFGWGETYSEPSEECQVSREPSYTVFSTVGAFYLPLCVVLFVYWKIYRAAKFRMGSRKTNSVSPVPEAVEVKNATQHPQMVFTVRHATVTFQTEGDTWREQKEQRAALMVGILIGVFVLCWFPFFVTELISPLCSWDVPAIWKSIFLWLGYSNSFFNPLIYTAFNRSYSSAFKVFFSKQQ
5-hydroxytryptamine receptor 2A, sequence (P14842 whole entry): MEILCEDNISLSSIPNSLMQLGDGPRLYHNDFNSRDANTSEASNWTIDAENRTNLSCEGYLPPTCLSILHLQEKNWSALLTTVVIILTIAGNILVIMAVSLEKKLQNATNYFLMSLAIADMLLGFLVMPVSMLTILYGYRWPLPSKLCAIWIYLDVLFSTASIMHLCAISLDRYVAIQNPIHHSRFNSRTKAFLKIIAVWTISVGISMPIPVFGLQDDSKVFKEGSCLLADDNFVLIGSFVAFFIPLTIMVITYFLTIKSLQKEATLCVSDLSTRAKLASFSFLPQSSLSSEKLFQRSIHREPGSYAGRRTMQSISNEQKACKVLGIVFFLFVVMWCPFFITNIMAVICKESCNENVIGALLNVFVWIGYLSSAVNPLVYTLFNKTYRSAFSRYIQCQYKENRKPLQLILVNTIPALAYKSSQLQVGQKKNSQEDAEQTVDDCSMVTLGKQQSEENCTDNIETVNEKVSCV
T2 sequence (P47898 whole entry): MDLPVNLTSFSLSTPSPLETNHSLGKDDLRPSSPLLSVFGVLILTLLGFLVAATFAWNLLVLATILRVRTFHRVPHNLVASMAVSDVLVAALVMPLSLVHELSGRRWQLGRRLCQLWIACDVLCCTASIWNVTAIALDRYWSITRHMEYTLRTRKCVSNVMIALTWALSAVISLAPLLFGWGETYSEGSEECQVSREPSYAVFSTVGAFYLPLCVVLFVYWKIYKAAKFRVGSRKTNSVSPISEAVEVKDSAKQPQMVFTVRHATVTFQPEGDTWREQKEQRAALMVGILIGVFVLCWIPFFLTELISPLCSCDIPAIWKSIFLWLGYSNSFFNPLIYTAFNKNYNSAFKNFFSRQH

Compound `Cn1c2c(c3ccccc31)CN(CCCCCCc1ccccc1)CC2` has a Ki [1] of 435 nM, a Ki [2] of 185 nM and a Ki [3] of 530 nM.
With `Cn1c2c(c3ccccc31)CN(CCCCCc1ccccc1)CC2` the Ki [1] was 120 nM, the Ki [2] was 130 nM and the Ki [4] was 174 nM. The Ki [3] was 1000 nM.
Compound `Cn1c2c(c3ccccc31)CN(CCCO)CC2` has a Ki [1] of 1100 nM and a Ki [4] of 1120 nM.
In the case of `Cn1c2c(c3ccccc31)CN(CCC/C(=N/O)c1ccc(F)cc1)CC2`, the Ki [2] is reported as 38 nM, the Ki [4] is reported as 340 nM and the Ki [3] is reported as 190 nM.
`Cn1c2c(c3ccccc31)CN(CCCOc1cccc3ccccc13)CC2` gave a Ki [1] of 650 nM, a Ki [2] of 625 nM and a Ki [3] of 400 nM.
In the case of `c1ccc(OCCCN2CCc3[nH]c4ccccc4c3C2)cc1`, the Ki [1] is reported as 600 nM, the Ki [2] is reported as 20 nM and the Ki [3] is reported as 160 nM.
`Cn1c2c(c3ccccc31)CN(CCCc1ccccc1)CC2` showed a Ki [1] of 250 nM.
`CN(CCCOc1ccc(F)cc1)Cc1cn(C)c2ccccc12` was tested, and the Ki [5] was 1.08 µM.
In the case of `Fc1ccc(OCCCN2CCc3ccccc3C2)cc1`, the Ki [5] is reported as 0.4 µM.
`Fc1ccc(OCCCN2CCc3[nH]c4ccccc4c3C2)cc1` gave a Ki [1] of 75 nM.
Work on `Cn1c2c(c3cccc(Cl)c31)CN(CCCOc1ccc(F)cc1)CC2` yielded a Ki [1] of 590 nM, a Ki [2] of 210 nM and a Ki [4] of 225 nM. For the same compound, the Ki [3] was 225 nM.
For `Cn1c2c(c3ccccc31)CCN(CCCOc1ccccc1)C2`, the Ki [1] was 360 nM, the Ki [2] was 150 nM and the Ki [4] was 620 nM. It also gave a Ki [3] of 400 nM.
With `Cn1c2c(c3ccccc31)CN(CCCOc1ccc(Cl)c(Cl)c1)CC2` the Ki [2] was 195 nM and the Ki [4] was 200 nM.
For `Cn1c2c(c3ccccc31)CN(CCCOc1ccc(Cl)cc1)CC2`, the Ki [2] was 115 nM and the Ki [4] was 200 nM.
`Cn1c2c(c3ccccc31)CN(CCOc1ccc(F)cc1)CC2` showed a Ki [2] of 175 nM, a Ki [4] of 930 nM and a Ki [3] of 235 nM.
`CCn1c2c(c3ccccc31)CN(CCCOc1ccccc1)CC2` showed a Ki [1] of 75 nM, a Ki [2] of 50 nM and a Ki [4] of 100 nM. For the same compound, the Ki [3] was 215 nM.
With `COc1cccc2c3c(n(C)c12)CCN(CCCOc1ccc(F)cc1)C3` the Ki [1] was 1220 nM, the Ki [2] was 120 nM and the Ki [4] was 1390 nM. For the same compound, the Ki [3] was 225 nM.
`COc1ccc2c(c1)c1c(n2C)CCN(CCCOc2ccc(F)cc2)C1` gave a Ki [1] of 98 nM, a Ki [2] of 38 nM and a Ki [4] of 165 nM. The Ki [3] was 150 nM.
In the case of `Cn1c2c(c3ccccc31)CN(CCCOc1ccccc1)CC2`, the Ki [1] is reported as 25 nM, the Ki [2] is reported as 70 nM and the Ki [4] is reported as 100 nM. For the same compound, the Ki [3] was 285 nM.
For `CC1=NCCc2c1n(C)c1ccccc21`, the Ki [5] was > 10 µM.
`COc1ccc(CCCCN2CCc3c(c4ccccc4n3C)C2)cc1` was tested, and the Ki [1] was 90 nM, the Ki [2] was 415 nM and the Ki [3] was 990 nM.
`Fc1ccc(OCCCN2CCCCC2)cc1` was tested, and the Ki [5] was > 10 µM.
`O=C(CCCN1CCc2c([nH]c3ccccc23)C1)c1ccccc1` was tested, and the Ki [1] was 550 nM, the Ki [2] was 16 nM and the Ki [3] was 115 nM.
In the case of `COc1ccc2c3c([nH]c2c1)C(C)NCC3` (stereo unspecified), the Ki [5] is reported as > 10 µM.
For `Cn1c2c(c3ccccc31)CN(CCCC(=O)c1ccc(F)cc1)CC2`, the Ki [1] was 115 nM, the Ki [2] was 60 nM and the Ki [3] was 60 nM.
`Cn1c2c(c3ccccc31)CN(CCCCc1ccccc1)CC2` was tested, and the Ki [1] was 130 nM.
With `Cn1c2c(c3ccccc31)CN(CCCC(=O)c1ccccc1)CC2` the Ki [1] was 135 nM, the Ki [2] was 22 nM and the Ki [4] was 168 nM.
`Cn1c2c(c3ccccc31)CN(CC#CCCc1ccccc1)CC2` showed a Ki [1] of 1710 nM and a Ki [4] of 1780 nM.
`Cn1c2c(c3ccccc31)CN(CCCOc1ccc([N+](=O)[O-])cc1)CC2` was tested, and the Ki [2] was 280 nM, the Ki [4] was 250 nM and the Ki [3] was 300 nM.
`c1ccc(Cn2c3c(c4ccccc42)CN(CCCOc2ccccc2)CC3)cc1` showed a Ki [1] of 875 nM, a Ki [2] of 65 nM and a Ki [3] of 90 nM.
`Cn1c2c(c3ccccc31)CN(C/C=C\CCc1ccccc1)CC2` gave a Ki [1] of 330 nM, a Ki [2] of 120 nM and a Ki [4] of 208 nM. For the same compound, the Ki [3] was 285 nM.
With `COc1ccc2[nH]c3c(C)nccc3c2c1` the Ki [5] was > 10 µM.
`Cn1c2c(c3ccccc31)CN(CCCOCc1ccccc1)CC2` gave a Ki [1] of 295 nM, a Ki [2] of 225 nM and a Ki [3] of 650 nM.
`O=C(CCCN1CCc2[nH]c3ccccc3c2C1)c1ccc(F)cc1` showed a Ki [1] of 512 nM.
`Cn1c2c(c3cc(Cl)ccc31)CN(CCCOc1ccc(F)cc1)CC2` showed a Ki [1] of 180 nM, a Ki [2] of 130 nM and a Ki [4] of 270 nM. For the same compound, the Ki [3] was 300 nM.
For `COc1ccc2[nH]c3c(c2c1)CCN=C3C`, the Ki [5] was > 10 µM.
Work on `Cn1c2c(c3ccccc31)CN(CCCC(O)c1ccc(F)cc1)CC2` (stereo unspecified) yielded a Ki [1] of 225 nM, a Ki [2] of 160 nM and a Ki [4] of 285 nM. For the same compound, the Ki [3] was 390 nM.
Compound `Cn1c2c(c3ccccc31)CN(CCCOc1ccc3ccccc3c1)CC2` has a Ki [1] of 655 nM, a Ki [2] of 480 nM and a Ki [3] of 300 nM.
Work on `COc1ccc(OCCCN2CCc3c(c4ccccc4n3C)C2)cc1` yielded a Ki [2] of 100 nM and a Ki [4] of 350 nM.
Work on `Cn1ccc2c1CCN(CCCOc1ccc(F)cc1)C2` yielded a Ki [5] of 1.92 µM.
Compound `Cn1c2c(c3ccccc31)CN(CCCCc1ccc(F)cc1)CC2` has a Ki [1] of 95 nM and a Ki [2] of 65 nM.
In the case of `Cn1c2c(c3ccccc31)CC(CCCOc1ccc(N)cc1)CC2` (stereo unspecified), the Ki [5] is reported as > 10 µM.
`c1ccc(OCCCN2CCc3c([nH]c4ccccc34)C2)cc1` was tested, and the Ki [1] was 335 nM, the Ki [2] was 50 nM and the Ki [3] was 310 nM.
`Cn1c2c(c3ccccc31)CN(CCCOc1ccc(N)cc1)CC2` gave a Ki [2] of 285 nM, a Ki [4] of 190 nM and a Ki [3] of 300 nM.
`Cn1c2c(c3ccccc31)CN(C/C=C/CCc1ccccc1)CC2` gave a Ki [1] of 350 nM, a Ki [2] of 60 nM and a Ki [4] of 185 nM. The Ki [3] was 245 nM.
In the case of `COc1ccc2c3c([nH]c2c1)CNCC3`, the Ki [5] is reported as > 10 µM.
In the case of `CN(C)CCCOc1ccc(F)cc1`, the Ki [5] is reported as > 10 µM.
`Cn1c2c(c3ccccc31)CNCC2` showed a Ki [2] of 3100 nM.
`Cn1c2c(c3ccccc31)CN(CCCOc1ccc(F)cc1)CC2` gave a Ki [1] of 13 nM, a Ki [2] of 30 nM and a Ki [3] of 75 nM.
With `COc1ccc2c3c([nH]c2c1)C=NCC3` [CGS-19281A] the Ki [5] was > 10 µM.
`COc1ccc2c3c([nH]c2c1)C(C)=NCC3` [HARMALINE] was tested, and the Ki [5] was > 10 µM.
For `CC1=NCCc2c1[nH]c1cc(O)ccc21` [HARMALOL], the Ki [5] was > 10 µM.
With `COc1ccc2c(c1)[nH]c1c(C)nccc12` [HARMINE] the Ki [5] was > 10 µM.
With `CC1NCCc2c1[nH]c1ccccc21` (stereo unspecified) [TETRAHYDROHARMAN] the Ki [5] was > 10 µM.
`c1ccc2c3c([nH]c2c1)CNCC3` [TRYPTOLINE] gave a Ki [5] of 3.2 µM.
